Active and inactive are the calls of the source. The calls are words filed in the database; no cut-off is given here.
Assays:
4T1 [1] = assay: Inhibition of mouse 4T1 cells adhesion to gelatinous matrix protein-coated surface after 60 mins by ELISA; assay type: functional, cell-based; details: for IC50: 4T1, 1 h
MCF7 [2] = assay: Inhibition of human MCF7 cells adhesion to gelatinous matrix protein-coated surface after 60 mins by ELISA; assay type: functional, cell-based
Method in brief: (§1)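 Wells coated with 12% (v/v) Matrigel for 1 h at 37°C, washed with 0.1% BSA RPMI, then blocked 60 min with 0.5% BSA RPMI. Cells pretreated with agents for 60 min at 37°C, then seeded at 2 × 10^4/well and allowed to adhere 30 min. Washed, formalin fixed, crystal violet stained, solubilized in 2% SDS, absorbance at 570 nm. Ratios compare IC50 values across cell lines.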

SK-BR-3 [3] = assay: Inhibition of human SK-BR-3 cells adhesion to gelatinous matrix protein-coated surface after 60 mins by ELISA; assay type: functional, cell-based; method in brief: as §1
4T1 [4] = assay: Cytotoxicity against mouse 4T1 cells after 24 hrs by MTT assay; assay type: cell-based; details: for IC50: Mus musculus, 4T1, 24 h; for Activity: mouse, 4t1, 24 h
Method in brief: (§2)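 MTT viability, six replicates. Cells seeded at 6000 per well in 10% FBS RPMI 1640 for 24 h, then exposed to agents at the indicated concentrations in 2% FBS RPMI 1640. DMSO-matched vehicle controls. MTT at 0.5 mg/ml in 10% FBS medium for 2 h at 37°C. Formazan dissolved in DMSO, A570 read.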

[5] = Cytotoxicity against human MCF10A cells after 24 hrs by MTT assay; assay type: cell-based, MCF-10A; details: for Activity: human, mcf-10a; for IC50: Homo sapiens, MCF-10A; method in brief: as §2
4T1 [6] = assay: Inhibition of mouse 4T1 cells metastasis at 5 uM after 30 mins by Boyden chamber assay; assay type: functional, cell-based
Method in brief: (§3)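 Transwell migration (12-μm pore). 5 × 10^4 cells in 0.2% FBS RPMI with agent in the upper insert for 30 min at 37°C, then moved to a well with 10% FBS RPMI for 24 h. Crystal violet stained. Migrated and non-migrated cells eluted with methanol separately, A570 read. % migration computed after background subtraction, expressed relative to vehicle (100%).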

[7] = biological target: Focal adhesion kinase 1 (Mus musculus) (UniProt P34152); assay: Induction of FAK degradation in mouse 4T1 cells at 5 uM after 1 hr by Western blotting; assay type: cell-based
4T1 [8] = assay: Effect on actin cytoskeletal structure in mouse 4T1 cells assessed as rapid dissolution of actin stress fibers at 10 uM after 4 hrs by immunocytochemistry; assay type: functional, cell-based
4T1 [9] = assay: Effect on actin cytoskeletal structure in mouse 4T1 cells assessed as impairment of lamellipodia formation at 10 uM after 4 hrs by immunocytochemistry; assay type: functional, cell-based
4T1 [10] = assay: Effect on actin cytoskeletal structure in mouse 4T1 cells assessed as rapid dissolution of F-actin fiber-associated reduction in fluorescent intensity at 10 uM after 4 hrs by immunocytochemistry relative to DMSO; assay type: functional; parameters: scale not given: the % may be the effect or the level left
4T1 [11] = assay: Effect on actin cytoskeletal structure in mouse 4T1 cells assessed as increase in accumulation of small vesicles surrounding nucleus and endoplasmic reticulum at 10 uM after 4 hrs by immunocytochemistry relative to DMSO; assay type: functional, cell-based
4T1 [12] = assay: Effect on actin cytoskeletal structure in mouse 4T1 cells assessed as rapid loss of F-actin fiber-associated detachment from neighbouring cells at 5 uM after 4 hrs by immunocytochemistry; assay type: functional, cell-based
MCF7 [13] = assay: Ratio of IC50 for inhibition of human MCF7 cells adhesion to gelatinous matrix protein-coated surface to IC50 for mouse 4T1 cells adhesion to gelatinous matrix protein-coated surface; assay type: functional; method in brief: as §1
SK-BR-3 [14] = assay: Ratio of IC50 for inhibition of human SK-BR-3 cells adhesion to gelatinous matrix protein-coated surface to IC50 for mouse 4T1 cells adhesion to gelatinous matrix protein-coated surface; assay type: functional; method in brief: as §1
4T1 [15] = assay: Inhibition of mouse 4T1 cells adhesion to collagen 4 at 0.5 to => 1 uM after 60 mins by ELISA; assay type: functional, cell-based
Method in brief: (§4)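 Wells coated 1 h at 37°C with 2 μg/ml vitronectin or 10 μg/ml collagen IV, fibronectin or laminin. Washed with 0.1% BSA RPMI, blocked 60 min with 0.5% BSA RPMI. 4T1 cells pretreated with agents for 60 min at 37°C, then 2 × 10^4 cells/well allowed to adhere 30 min. Nonadherent cells washed off. Formalin fixed, 0.5% crystal violet stained, dissolved in 2% SDS, A570 read.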

4T1 [16] = assay: Inhibition of mouse 4T1 cells adhesion to fibronectin at 0.5 to => 1 uM after 60 mins by ELISA; assay type: functional, cell-based; method in brief: as §4
4T1 [17] = assay: Inhibition of mouse 4T1 cells adhesion to laminin at 0.5 to => 1 uM after 60 mins by ELISA; assay type: functional, cell-based; method in brief: as §4
4T1 [18] = assay: Inhibition of mouse 4T1 cells adhesion to vitronectin at 0.5 to => 1 uM after 60 mins by ELISA; assay type: functional, cell-based; method in brief: as §4
4T1 [19] = assay: Inhibition of mouse 4T1 cells adhesion to collagen 4 at after 60 mins by ELISA; assay type: functional, cell-based; method in brief: as §4
4T1 [20] = assay: Inhibition of mouse 4T1 cells adhesion to fibronectin at after 60 mins by ELISA; assay type: functional, cell-based; method in brief: as §4
4T1 [21] = assay: Inhibition of mouse 4T1 cells adhesion to laminin at after 60 mins by ELISA; assay type: functional, cell-based; method in brief: as §4
4T1 [22] = assay: Inhibition of mouse 4T1 cells adhesion to vitronectin at after 60 mins by ELISA; assay type: functional, cell-based; method in brief: as §4
4T1 [23] = assay: Effect on actin cytoskeletal structure in mouse 4T1 cells assessed as rapid dissolution of actin stress fibers at 5 uM after 4 hrs by immunocytochemistry; assay type: functional, cell-based
4T1 [24] = assay: Effect on actin cytoskeletal structure in mouse 4T1 cells assessed as impairment of lamellipodia formation at 5 uM after 4 hrs by immunocytochemistry; assay type: functional, cell-based
4T1 [25] = assay: Effect on actin cytoskeletal structure in mouse 4T1 cells assessed as rapid dissolution of F-actin fiber-associated reduction in fluorescent intensity at 5 uM after 4 hrs by immunocytochemistry relative to DMSO; assay type: functional; parameters: scale not given: the % may be the effect or the level left
4T1 [26] = assay: Effect on actin cytoskeletal structure in mouse 4T1 cells assessed as increase in accumulation of small vesicles surrounding nucleus and endoplasmic reticulum at 5 uM after 4 hrs by immunocytochemistry relative to DMSO; assay type: functional, cell-based
[27] = biological target: Focal adhesion kinase 1 (Mus musculus) (UniProt P34152); assay: Induction of FAK degradation in mouse 4T1 cells at 5 uM after 1 hr by Western blotting
4T1 [28] = assay: Effect on actin cytoskeletal structure in mouse 4T1 cells assessed as rapid loss of F-actin fiber-associated detachment from neighbouring cells at 10 uM after 4 hrs by immunocytochemistry; assay type: functional, cell-based
4T1 [29] = assay: Inhibition of mouse 4T1 cells adhesion to gelatinous matrix protein-coated surface at 10 uM after 60 mins by ELISA; assay type: functional; details: 4T1, 1 h
MCF7 [30] = assay: Inhibition of human MCF7 cells adhesion to gelatinous matrix protein-coated surface at 100 uM after 60 mins by ELISA; assay type: functional, cell-based; method in brief: as §1
SK-BR-3 [31] = assay: Inhibition of human SK-BR-3 cells adhesion to gelatinous matrix protein-coated surface at 100 uM after 60 mins by ELISA; assay type: functional, cell-based; method in brief: as §1
4T1 [32] = assay: Inhibition of mouse 4T1 cells adhesion to collagen 4 at 5 to 100 uM after 60 mins by ELISA; assay type: functional, cell-based; method in brief: as §4
4T1 [33] = assay: Inhibition of mouse 4T1 cells adhesion to fibronectin at 5 to 100 uM after 60 mins by ELISA; assay type: functional, cell-based; method in brief: as §4
4T1 [34] = assay: Inhibition of mouse 4T1 cells adhesion to laminin at 5 to 100 uM after 60 mins by ELISA; assay type: functional, cell-based; method in brief: as §4
4T1 [35] = assay: Inhibition of mouse 4T1 cells adhesion to vitronectin at 5 to 100 uM after 60 mins by ELISA; assay type: functional, cell-based; method in brief: as §4
4T1 [36] = assay: Inhibition of mouse 4T1 cells metastasis at 50 uM after 30 mins by Boyden chamber assay; assay type: functional, cell-based; method in brief: as §3
4T1 [37] = assay: Effect on actin cytoskeletal structure in mouse 4T1 cells assessed as rapid dissolution of actin stress fibers at 50 uM after 4 hrs by immunocytochemistry; assay type: functional, cell-based

Chain of Focal adhesion kinase 1 (Mus musculus) (P34152 whole entry): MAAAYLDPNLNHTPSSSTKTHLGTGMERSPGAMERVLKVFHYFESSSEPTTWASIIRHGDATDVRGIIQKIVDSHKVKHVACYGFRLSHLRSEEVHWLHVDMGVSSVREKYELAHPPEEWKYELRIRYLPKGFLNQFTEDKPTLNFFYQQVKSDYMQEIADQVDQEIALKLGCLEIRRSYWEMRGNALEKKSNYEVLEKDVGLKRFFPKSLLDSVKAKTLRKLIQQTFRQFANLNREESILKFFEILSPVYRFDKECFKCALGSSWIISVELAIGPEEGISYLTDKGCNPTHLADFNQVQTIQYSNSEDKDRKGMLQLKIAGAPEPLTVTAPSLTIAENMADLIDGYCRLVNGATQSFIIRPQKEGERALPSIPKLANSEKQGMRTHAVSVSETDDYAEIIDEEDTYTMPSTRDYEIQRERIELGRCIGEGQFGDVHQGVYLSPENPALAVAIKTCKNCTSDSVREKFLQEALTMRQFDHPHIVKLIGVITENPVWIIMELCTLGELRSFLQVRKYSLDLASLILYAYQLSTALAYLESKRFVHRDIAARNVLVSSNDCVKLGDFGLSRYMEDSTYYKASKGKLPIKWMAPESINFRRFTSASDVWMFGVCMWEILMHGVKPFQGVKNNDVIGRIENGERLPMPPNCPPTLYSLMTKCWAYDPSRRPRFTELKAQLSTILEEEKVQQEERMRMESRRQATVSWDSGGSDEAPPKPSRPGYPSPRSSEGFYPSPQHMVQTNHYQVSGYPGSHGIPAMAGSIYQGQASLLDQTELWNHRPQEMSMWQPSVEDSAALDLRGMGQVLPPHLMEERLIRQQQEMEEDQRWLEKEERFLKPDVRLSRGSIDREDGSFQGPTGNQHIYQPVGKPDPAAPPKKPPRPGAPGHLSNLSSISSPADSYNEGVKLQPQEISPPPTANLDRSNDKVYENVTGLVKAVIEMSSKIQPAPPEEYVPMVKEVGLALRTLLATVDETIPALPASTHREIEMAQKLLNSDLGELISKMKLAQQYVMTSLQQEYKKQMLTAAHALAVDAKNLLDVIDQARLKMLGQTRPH

SMILES	IC50 (4T1 [1])	Activity [7]	inhibition (4T1 [1])	inhibition (MCF7 [2])	inhibition (SK-BR-3 [3])	IC50 (4T1 [4])	Activity (4T1 [4])	Activity [5]	inhibition (4T1 [6])	IC50 [5]	further results
Cc1c(C)c2c(c(C)c1OCC(=O)O)CC[C@](C)(/C=C/CC(C)CCCC(C)C)O2 (stereo partly drawn)	0.6 µM		Dose-dependent effect	Dose-dependent effect	Dose-dependent effect	> 10 µM	Dose-dependent effect	Dose-dependent effect	Active	23 µM	Activity (4T1 [12]): Active; IC50 (MCF7 [2]; MCF7, 1 h): 2 µM; IC50 (SK-BR-3 [3]; SK-BR-3, 1 h): 2 µM; Ratio IC50 (MCF7 [13]): 3.3; Ratio IC50 (SK-BR-3 [14]): 3.3; inhibition (4T1 [15]): Active; inhibition (4T1 [16]): Active; inhibition (4T1 [17]): Active; inhibition (4T1 [18]): Active; inhibition (4T1 [19]): Dose-dependent effect; inhibition (4T1 [20]): Dose-dependent effect; inhibition (4T1 [21]): Dose-dependent effect; inhibition (4T1 [22]): Dose-dependent effect; Activity (4T1 [23]): Active; Activity (4T1 [24]): Active; Activity (4T1 [25]): 84%; Activity (4T1 [26]): Active; Activity [27]: Active
Cc1c(C)c2c(c(C)c1OC(=O)CCC(=O)O)CC[C@@](C)(CCC[C@H](C)CCC[C@H](C)CCCC(C)C)O2 [(+)-ALPHA-TOCOPHERYL SUCCINATE]	10 µM	inactive	Dose-dependent effect		Dose-dependent effect						Activity (4T1 [28]): inactive; inhibition at 10 µM (4T1 [29]): 50%; inhibition (MCF7 [30]): inactive; inhibition (SK-BR-3 [31]): inactive; inhibition (4T1 [32]): Active; inhibition (4T1 [33]): Active; inhibition (4T1 [34]): Active; inhibition (4T1 [35]): Active; inhibition (4T1 [36]): inactive; Activity (4T1 [37]): inactive
Cc1c(C)c2c(c(C)c1OC(=O)CCC(=O)O)CC[C@](C)(/C=C/CC(C)CCCC(C)C)O2 (stereo partly drawn)	1.3 µM	Active	Dose-dependent effect	Dose-dependent effect	Dose-dependent effect	> 10 µM	Dose-dependent effect	Dose-dependent effect	Active	23 µM	

Continued by falling IC50 (4T1 [1]), values first:

IC50 (4T1 [1])	Activity [7]	SMILES	inhibition (4T1 [1])	inhibition (MCF7 [2])	inhibition (SK-BR-3 [3])	IC50 (4T1 [4])	Activity (4T1 [4])	Activity [5]	inhibition (4T1 [6])	IC50 [5]	further results
2.5 µM	inactive	Cc1c(C)c2c(c(C)c1OC(=O)CCC(=O)O)CC[C@](C)(CCCC(C)CCCC(C)C)O2 (stereo partly drawn)	Dose-dependent effect	Dose-dependent effect	Dose-dependent effect	> 10 µM	Dose-dependent effect	Dose-dependent effect	inactive		
2 µM	Active	Cc1c(C)c2c(c(C)c1OCC(=O)O)CC[C@](C)(CCCC(C)CCCC(C)C)O2 (stereo partly drawn)	Dose-dependent effect	Dose-dependent effect	Dose-dependent effect	> 10 µM	Dose-dependent effect	Dose-dependent effect	Active		Activity (4T1 [8]): Active; Activity (4T1 [9]): Active; Activity (4T1 [10]): 70%; Activity (4T1 [11]): Active

Reference: ChEMBL document CHEMBL1156017, “alpha-Tocopheryl succinate as a scaffold to develop potent inhibitors of breast cancer cell adhesion” (J Med Chem, 2009)
